For experiment [1], the target named is T1, Hematopoietic prostaglandin D synthase (Homo sapiens, UniProt O60760). Nature of the experiment: Inhibition of human H-PGDS expressed in Escherichia coli BL21 assessed as rate of glutathione-chloro-dinitro benzene conjugation at 50 uM. The method in brief:
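GSH–CDNB conjugation by E. coli BL21 DE3-expressed, GSH-affinity purified human H-PGDS (2.5 ng/ml). Buffer was 0.1 M Tris HCl pH 8.0 with 2 mM MgCl2, 1 mM CDNB, 2 mM GSH and 10% ethanol. Read at A340 nm over 10 min at 25 C. Percent inhibition at 50 uM inhibitor, mean ± SD of triplicates.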

Experiment [2] concerns the target T1, Hematopoietic prostaglandin D synthase. Kind of experiment: Inhibition of human H-PGDS expressed in Escherichia coli BL21 assessed as rate of glutathione-chloro-dinitro benzene conjugation. A digest of the protocol: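 Recombinant human H-PGDS from E. coli BL21 DE3 (pET17b, uninduced), GSH-affinity purified. Reaction: 0.1 M Tris HCl pH 8.0, 2 mM MgCl2, 1 mM CDNB, 2 mM GSH, 2.5 ng/ml enzyme, 10% (v/v) ethanol. Conjugate formation followed at A340 nm over 10 min, 25 C. Eight inhibitor concentrations bracketing IC50, background-corrected for solvent. Nonlinear regression, triplicates, mean ± SEM.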

The structures appear in SMILES notation.

T1 sequence (O60760 whole entry): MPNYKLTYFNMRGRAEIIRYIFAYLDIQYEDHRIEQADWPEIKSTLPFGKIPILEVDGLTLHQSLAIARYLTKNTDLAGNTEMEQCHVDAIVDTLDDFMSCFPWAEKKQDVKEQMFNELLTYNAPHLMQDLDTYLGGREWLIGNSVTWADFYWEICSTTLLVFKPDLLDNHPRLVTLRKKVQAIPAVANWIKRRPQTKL

A word on the inhibition: it is the change of the read-out against control, counted positive when it falls. In the case of `O=C(O)CCn1c2c(c3ccccc31)C[C@H](NS(=O)(=O)c1ccc(F)cc1)CC2`, the inhibition in experiment [1] is 0%.

Regarding `O=C(O)c1cc(/N=N/c2ccc(S(=O)(=O)Nc3ccccn3)cc2)ccc1O`, in experiment [1], the inhibition stood at 0%.

By IC50 is commonly meant the concentration needed to halve the response being measured. In the case of `O=C1OC(c2ccc(O)c(S(=O)(=O)O)c2)(c2ccc(O)c(S(=O)(=O)O)c2)c2c(Br)c(Br)c(Br)c(Br)c21` [SULFOBROMOPHTHALEIN], in experiment [2], the IC50 turned out to be 27 µM. Also, the inhibition in experiment [1] was determined as 66.9%.

Turning to `O=C(Nc1ccccc1)Nc1cccc(C(=O)O)c1`, in experiment [1], the inhibition is 8.6%.

`CC1(C)Cc2c(-c3ccccc3)c(-c3ccc(Cl)cc3)c(CC(=O)O)n2C1`: the inhibition in experiment [1] amounted to 0%.

Regarding `O=C(c1ccccc1)c1cccs1`, in experiment [2], the IC50 came out at 9.2 µM. Besides, the inhibition in experiment [1] was determined as 78.2%.

With `O=C(O)COc1ccc(C(=O)c2cccs2)c(Cl)c1Cl`, the inhibition in experiment [1] stood at 0%.

On to `COC(=O)Nc1nc2ccc([S+]([O-])c3ccccc3)cc2[nH]1` (stereo not given) [OXFENDAZOLE], for which, in experiment [2], the IC50 was more than 300 µM.

With `O=C(O)c1ccc2ccccc2c1Br`, the inhibition in experiment [1] came to 5.1%.

As to `c1ccc(C(OC2CCN(CCCc3nnn[nH]3)CC2)c2ccccc2)cc1`, in experiment [2], the IC50 was found to be 1.8 µM. In addition, the inhibition in experiment [1] was found to be 100%.

`COC(=O)Nc1nc2cc([S+]([O-])c3ccccc3)ccc2[nH]1` (stereo not given): in experiment [1], the inhibition came out at 0%.

In the case of `COC(=O)Nc1nc2cc(C(=O)c3cccs3)ccc2[nH]1`, in experiment [1], the inhibition stood at 42.6%.

Consider `O=C(O)Cc1ccccc1Nc1c(Cl)cccc1Cl`, for which the inhibition in experiment [1] is 0%.

Consider `Nc1c(S(=O)(=O)O)cc(Nc2ccc(Nc3nc(Cl)nc(Nc4ccccc4S(=O)(=O)O)n3)c(S(=O)(=O)O)c2)c2c1C(=O)c1ccccc1C2=O` [CIBACRON BLUE], for which the IC50 in experiment [2] is 0.2 µM. For the same compound, in experiment [1], the inhibition was 100%.

For `Cc1cc(CC(=O)O)n(C)c1C(=O)c1ccc(Cl)cc1`, the inhibition in experiment [1] came to 0%.

In the case of `O=C(O)CCCCCC[C@H]1C(=O)NC(=O)N1CCC(O)C1CCCCC1` (stereo not given in full), the inhibition in experiment [1] worked out at 17%.

Regarding `COc1ccc2c(c1)c(CC(=O)O)c(C)n2C(=O)c1ccc(Cl)cc1`, the inhibition in experiment [1] came out at 0%.

On to `C=C(CC)C(=O)c1ccc(OCC(=O)O)c(Cl)c1Cl` [ETHACRYNIC ACID], for which, in experiment [2], the IC50 stood at 122 µM. Besides, the inhibition in experiment [1] came out at 25.3%.

In the case of `COc1ccc(C(=O)c2cccs2)cc1`, the IC50 in experiment [2] worked out at 105 µM. The inhibition in experiment [1] was 41.8%.

(Values after ChEMBL document CHEMBL1154723, “Identification and characterisation of new inhibitors for the human hematopoietic prostaglandin D2 synthase” (Eur J Med Chem, 2010).)
